From ChEMBL document CHEMBL1154956, “Stereospecific synthesis of oximes and oxime ethers of 3-azabicycles: A SAR study towards antimicrobial agents” (2010)
In brackets after ≈: the same amount, converted by molar mass.

Columns and labels:
Format in all cases: functional
[1] = system: Pseudomonas aeruginosa; assay: Antibacterial activity against Pseudomonas aeruginosa by NCCLS broth microdilution method
[2] = system: Candida parapsilosis; assay: Antifungal activity against Candida parapsilosis by NCCLS broth microdilution method
Outline: (§1)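 MIC90 was taken as the lowest concentration that inhibited 90% of pathogen growth after incubation, reported in μg/mL. Broth dilution followed the NCCLS reference standards: M27-A for yeasts and the proposed standard for conidium-forming filamentous fungi. Fluconazole was the reference drug.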

[3] = system: Cryptococcus neoformans; assay: Antifungal activity against Cryptococcus neoformans by NCCLS broth microdilution method; outline: as §1
[4] = system: Staphylococcus aureus; assay: Antibacterial activity against Staphylococcus aureus by NCCLS broth microdilution method
[5] = system: Bacillus subtilis; assay: Antibacterial activity against Bacillus subtilis by NCCLS broth microdilution method
[6] = system: Candida albicans; assay: Antifungal activity against Candida albicans by NCCLS broth microdilution method; outline: as §1
[7] = system: Aspergillus niger; assay: Antifungal activity against Aspergillus niger by NCCLS broth microdilution method; outline: as §1
[8] = system: Klebsiella pneumoniae; assay: Antibacterial activity against Klebsiella pneumoniae by NCCLS broth microdilution method
[9] = Pseudomonas aeruginosa, read-out: MIC90
[10] = Lodderomyces parapsilosis, read-out: MIC90
[11] = Cryptococcus neoformans, read-out: MIC90
[12] = Staphylococcus aureus, read-out: MIC90
[13] = Bacillus subtilis, read-out: MIC90
[14] = Candida albicans, read-out: MIC90
[15] = Aspergillus niger, read-out: MIC90
[16] = Klebsiella pneumoniae, read-out: MIC90

SMILES	MIC90 [1, 9] [µg/mL]	MIC90 [2, 10] [µg/mL]	MIC90 [3, 11] [µg/mL]	MIC90 [4, 12] [µg/mL]	MIC90 [5, 13] [µg/mL]	MIC90 [6, 14] [µg/mL]	MIC90 [7, 15] [µg/mL]	MIC90 [8, 16] [µg/mL]	MIC90 [6] [µg/mL]	MIC90 [7] [µg/mL]	MIC90 [1] [µg/mL]	MIC90 [2] [µg/mL]	MIC90 [3] [µg/mL]	MIC90 [4] [µg/mL]	MIC90 [5] [µg/mL]	MIC90 [8] [µg/mL]
CON=C1C2CC(C)CC1C(c1ccc(Cl)cc1)NC2c1ccc(Cl)cc1 (configuration not stated)	32 (≈ 79.3 µM)	16 (≈ 39.7 µM)	16 (≈ 39.7 µM)	16 (≈ 39.7 µM)	16 (≈ 39.7 µM)	32 (≈ 79.3 µM)	64 (≈ 159 µM)	8 (≈ 19.8 µM)								
CC1CC2C(=NO)C(C1)C(c1cccc(Cl)c1)NC2c1cccc(Cl)c1 (configuration not stated)	64 (≈ 164 µM)	128 (≈ 329 µM)	> 128	64 (≈ 164 µM)	32 (≈ 82.2 µM)	64 (≈ 164 µM)	64 (≈ 164 µM)	32 (≈ 82.2 µM)								
CC12CCCC(/C1=N\O)C(c1ccccc1)NC2c1ccccc1 (configuration not stated)	> 128	> 128	> 128	128 (≈ 399 µM)	> 128	> 128	> 128	> 128								
Cc1ccccc1C1NC(c2ccccc2C)C2(C)CCCC1/C2=N\O (configuration not stated)	> 128	> 128	> 128	128 (≈ 367 µM)	64 (≈ 184 µM)	128 (≈ 367 µM)	64 (≈ 184 µM)	128 (≈ 367 µM)								
CON=C1C2CC(C)CC1C(c1cccc(F)c1)NC2c1cccc(F)c1 (stereo in doubt; 56a)	64 (≈ 173 µM)	32 (≈ 86.4 µM)	64 (≈ 173 µM)	16 (≈ 43.2 µM)	16 (≈ 43.2 µM)			64 (≈ 173 µM)	32 (≈ 86.4 µM)	64 (≈ 173 µM)						
CC1CC2C(=NO)C(C1)C(c1ccccc1Cl)NC2c1ccccc1Cl (stereo in doubt; 52a)		32 (≈ 82.2 µM)	32 (≈ 82.2 µM)	16 (≈ 41.1 µM)	32 (≈ 82.2 µM)			32 (≈ 82.2 µM)	16 (≈ 41.1 µM)	> 128	32 (≈ 82.2 µM)					
CO/N=C1\C2CCCC1(C)C(c1ccc(Cl)cc1)NC2c1ccc(Cl)cc1 (configuration not stated)	64 (≈ 159 µM)	16 (≈ 39.7 µM)	8 (≈ 19.8 µM)	32 (≈ 79.3 µM)	64 (≈ 159 µM)	16 (≈ 39.7 µM)	8 (≈ 19.8 µM)	16 (≈ 39.7 µM)								
CO/N=C1\C2CCCC1(C)C(c1ccc(F)cc1)NC2c1ccc(F)cc1 (configuration not stated)	16 (≈ 43.2 µM)	8 (≈ 21.6 µM)	16 (≈ 43.2 µM)	8 (≈ 21.6 µM)	32 (≈ 86.4 µM)	8 (≈ 21.6 µM)	32 (≈ 86.4 µM)	16 (≈ 43.2 µM)								
CON=C1C2CC(C)CC1C(c1ccc(F)cc1)NC2c1ccc(F)cc1 (configuration not stated)	16 (≈ 43.2 µM)	64 (≈ 173 µM)	8 (≈ 21.6 µM)	4 (≈ 10.8 µM)	16 (≈ 43.2 µM)	16 (≈ 43.2 µM)	16 (≈ 43.2 µM)	8 (≈ 21.6 µM)								
CC1CC2C(=NO)C(C1)C(c1ccccc1Cl)NC2c1ccccc1Cl (stereo in doubt; 52b)									4 (≈ 10.3 µM)	32 (≈ 82.2 µM)	>128	16 (≈ 41.1 µM)	64 (≈ 164 µM)	16 (≈ 41.1 µM)	64 (≈ 164 µM)	32 (≈ 82.2 µM)
CON=C1C2CC(C)CC1C(c1ccccc1F)NC2c1ccccc1F (stereo in doubt; 55b)									2 (≈ 5.4 µM)	2 (≈ 5.4 µM)	32 (≈ 86.4 µM)	2 (≈ 5.4 µM)	4 (≈ 10.8 µM)	16 (≈ 43.2 µM)	8 (≈ 21.6 µM)	16 (≈ 43.2 µM)
CON=C1C2CC(C)CC1C(c1cccc(F)c1)NC2c1cccc(F)c1 (stereo in doubt; 56b)									8 (≈ 21.6 µM)	16 (≈ 43.2 µM)	64 (≈ 173 µM)	16 (≈ 43.2 µM)	32 (≈ 86.4 µM)	32 (≈ 86.4 µM)	32 (≈ 86.4 µM)	64 (≈ 173 µM)
CO/N=C1\C2CCCC1(C)C(c1ccc(Br)cc1)NC2c1ccc(Br)cc1 (configuration not stated)	> 128	128 (≈ 260 µM)	64 (≈ 130 µM)	32 (≈ 65 µM)	64 (≈ 130 µM)	64 (≈ 130 µM)	32 (≈ 65 µM)	32 (≈ 65 µM)								
CO/N=C1\C2CCCC1(C)C(c1cccc(OC)c1)NC2c1cccc(OC)c1 (configuration not stated)	> 128	64 (≈ 162 µM)	128 (≈ 324 µM)	32 (≈ 81.1 µM)	64 (≈ 162 µM)	> 128	> 128	128 (≈ 324 µM)								
